ChEMBL document CHEMBL5715948, “Tubastatin, a selective histone deacetylase 6 inhibitor shows anti-inflammatory and anti-rheumatic effects” (Int Immunopharmacol, 2013)
Active and inactive are the calls of the source. The calls are words filed in the database; no cut-off is given here.

What was measured:
THP-1 [1] = assay: Inhibition of LPS-stimulated TNFalpha production in PMA-activated human THP-1 cells pre-incubated for 24 hrs before LPS-stimulation and measured after 4 hrs post LPS challenge by ELISA; type: functional, cell-based; conditions: time 28.0 hrs
Method in brief: (§1)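 THP-1 cells, 10,000/well, differentiated with 32 nM PMA for 24 h, medium replaced and rested 24 h, then compound 24 h before LPS: 10 ng/ml for 4 h (TNF-α) or 100 ng/ml for 8 h (IL-6). Conditioned medium assayed by human ELISA at 450 nm; mean ± SD, n = 3; IC50 from dose–response.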

THP-1 [2] = assay: Inhibition of LPS-stimulated IL6 production in PMA-activated human THP-1 cells pre-incubated for 24 hrs before LPS-stimulation and measured after 8 hrs post LPS challenge by ELISA; type: functional, cell-based; conditions: time 32.0 hrs; method in brief: as §1
THP-1 [3] = assay: Cytotoxicity in human THP-1 cells at 100 to 100000 nM incubated for 24 hrs by SRB assay; type: toxicity, cell-based; conditions: thp-1, 24 h, 100 µM, dose 100-100000 nM
Method in brief: (§2)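 RAW 264.7 (DMEM) or THP-1 (RPMI-1640) cells, 10% FBS, seeded 10,000/well and exposed 24 h to compound in DMSO over 100–100000 nM. SRB staining, absorbance 530 nm; % survival relative to untreated cells, mean ± SD, n = 3.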

RAW264.7 [4] = assay: Cytotoxicity in mouse RAW264.7 cells at 100 to 100000 nM incubated for 24 hrs by SRB assay; type: toxicity, cell-based; conditions: raw264.7, 24 h, 100 µM, dose 100-100000 nM; method in brief: as §2
RAW264.7 [5] = assay: Inhibition of LPS-stimulated NO production in mouse RAW264.7 cells pre-incubated for 24 hrs before LPS-stimulation and measured after 24 hrs post LPS challenge by Griess assay; type: functional, cell-based; conditions: time 48.0 hrs
Method in brief: (§3)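 RAW 264.7 cells (1 million) in 24-well plates, 24 h settle, compound 24 h, then LPS 100 ng/ml for 24 h. Medium nitrite measured with Griess reagent (1% sulfanilamide, 0.1% naphthylethylenediamine in 2.5% phosphoric acid), 10 min room temperature, absorbance 570 nm, quantified against sodium nitrite standard curve; mean ± SD, n = 3.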

RAW264.7 [6] = assay: Inhibition of LPS-stimulated NO production in mouse RAW264.7 cells at 10 uM pre-incubated for 24 hrs before LPS-stimulation and measured after 24 hrs post LPS challenge by Griess assay; type: functional; conditions: time 48 hrs; method in brief: as §3
Rattus norvegicus [7] = assay: Antiinflammatory activity in Wistar rat assessed as inhibition of FCA-induced paw inflammation at 30 mg/kg/day, ip for 5 days measured 2 hrs after FCA challenge relative to control; type: functional; conditions: 120 h, time 5 day
Method in brief: (§4)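 Male Wistar rats (200–225 g) randomized by paw volume, n = 6. Test agent i.p. daily for 5 days or reference oral on day 5; 1 h after dosing on day 5, 100 μg M. tuberculosis in 50 μl IFA injected sub-plantar into both hind paws. Paw volume plethysmometry at 2, 6, 24 h; % inhibition versus vehicle disease control.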

Rattus norvegicus [8] = assay: Antiinflammatory activity in Wistar rat assessed as inhibition of FCA-induced paw inflammation at 30 mg/kg/day, ip for 5 days and measured 6 hrs after FCA challenge relative to control; type: functional; conditions: 120 h, time 5 day; method in brief: as §4
Rattus norvegicus [9] = assay: Antiinflammatory activity in Wistar rat assessed as inhibition of FCA-induced paw inflammation at 30 mg/kg/day, ip for 5 days and measured 24 hrs after FCA challenge relative to control; type: functional; conditions: 120 h, time 5 day; method in brief: as §4
Mus musculus [10] = assay: (§5) Anti-rheumatic activity in DBA1 mouse semi-therapeutic collagen induced arthritis model assessed as inhibition of clinical arthritic scores at 30 mg/kg/day, ip QD dosed during day 21 to day 36 post immunization by hematoxylin and eosin staining based analysis; type: functional; conditions: DBA1, 384 h, time 16 day
Method in brief: (§6)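 Collagen-induced arthritis in female DBA1 mice: collagen II/CFA intradermal at tail base day 0, collagen/IFA boost day 21, LPS 50 μg i.p. day 28; once-daily dosing day 21 to 36, six per group. Arthritic clinical scores followed daily from day 28 to 37; mean ± SEM versus vehicle-treated disease control.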

Mus musculus [11] = assay: Anti-rheumatic activity in DBA1 mouse semi-therapeutic collagen induced arthritis model assessed as inhibition of IL6 level in paw tissues at 30 mg/kg/day, ip QD dosed during day 21 to day 36 post immunization by ELISA analysis; type: functional; conditions: 384 h, time 16 day
Method in brief: (§7)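 Female DBA1 mice (6–8 weeks) immunized intradermally at tail base on day 0 with bovine type II collagen in CFA, boosted day 21 with collagen in IFA, LPS 50 μg i.p. day 28; dosed day 21–36 (n = 6/group). Day 37 left paws frozen, pulverized in liquid nitrogen, homogenized in T-PER, spun 500 g 10 min 4 °C; supernatant IL-6 by ELISA, normalized per mg protein.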

Mus musculus [12] = assay: as §5, with “histopathological changes (cartilage erosion, synovial hyperplasia and inflammation)” for “clinical arthritic scores”; type: functional; conditions: DBA1, 384 h, time 16 day
Method in brief: (§8)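 Histopathology in collagen II/CFA-immunized DBA1 mice (day 21 boost, day 28 LPS i.p.), treated day 21–36, n = 6. Right fore and hind paws taken at sacrifice on day 37, paraffin-embedded, sectioned, H&E-stained and scored for cartilage erosion, synovial hyperplasia, pannus and cell infiltration.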

Mus musculus [13] = assay: Anti-rheumatic activity in DBA1 mouse semi-therapeutic collagen induced arthritis model assessed as mild cartilaginous change like proteoglycan loss at 30 mg/kg/day, ip QD dosed during day 21 to day 36 post immunization by Safranin O staining analysis; type: functional, organism-based; conditions: time 16.0 day
Method in brief: (§9)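 Right fore and hind paws from collagen-induced arthritic DBA1 mice (treated day 21–36, sacrificed day 37) paraffin-sectioned and stained with Safranin O to detect proteoglycan/glycosaminoglycan loss in articular cartilage.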

[14] = Toxicity in DBA1 mouse semi-therapeutic collagen induced arthritis model assessed as spleen weight at 30 mg/kg/day, ip QD dosed during day 21 to day 36 post immunization (reference value: 226.4 +/- 11.03 mg); type: organism-based; conditions: in vivo, 384 h, time 16 day
[15] = Toxicity in DBA1 mouse semi-therapeutic collagen induced arthritis model assessed as thymus weight at 30 mg/kg/day, ip QD dosed during day 21 to day 36 post immunization (reference value: 12.20 +/- 1.5 mg); type: organism-based; conditions: in vivo, 384 h, time 16 day
[16] = Toxicity in DBA1 mouse semi-therapeutic collagen induced arthritis model assessed as change in body weight at 30 mg/kg/day, ip QD dosed during day 21 to day 36 post immunization (reference value: -25.03 +/- 5.22%); type: organism-based; conditions: in vivo, 384 h, time 16 day
Rattus norvegicus [17] = assay: Antiinflammatory activity in Wistar rat assessed as inhibition of FCA-induced paw inflammation at 1 mg/kg/day, po […] measured 2 hrs after FCA challenge relative to control; type: functional; method in brief: as §4
Rattus norvegicus [18] = assay: Antiinflammatory activity in Wistar rat assessed as inhibition of FCA-induced paw inflammation at 1 mg/kg/day, po […] measured 6 hrs after FCA challenge relative to control; type: functional; method in brief: as §4
Rattus norvegicus [19] = assay: Antiinflammatory activity in Wistar rat assessed as inhibition of FCA-induced paw inflammation at 1 mg/kg/day, […] measured 24 hrs after FCA challenge relative to control; type: functional; conditions: route po; method in brief: as §4
Mus musculus [20] = assay: (§10) Anti-rheumatic activity in DBA1 mouse semi-therapeutic collagen induced arthritis model assessed as inhibition of clinical arthritic scores at 0.1 mg/kg/day, po QD dosed during day 21 to day 36 post immunization by hematoxylin and eosin staining based analysis; type: functional; conditions: DBA1, 384 h, time 16 day; method in brief: as §6
Mus musculus [21] = assay: Anti-rheumatic activity in DBA1 mouse semi-therapeutic collagen induced arthritis model assessed as inhibition of IL6 level in paw tissues at 0.1 mg/kg/day, po QD dosed during day 21 to day 36 post immunization by ELISA analysis; type: functional; conditions: 384 h, time 16 day; method in brief: as §7
Mus musculus [22] = assay: as §10, with “histopathological changes (cartilage erosion, synovial hyperplasia and inflammation)” for “clinical arthritic scores”; type: functional; conditions: DBA1, 384 h, time 16 day; method in brief: as §8
Mus musculus [23] = assay: Anti-rheumatic activity in DBA1 mouse semi-therapeutic collagen induced arthritis model assessed as mild cartilaginous change like proteoglycan loss at 0.1 mg/kg/day, po QD dosed during day 21 to day 36 post immunization by Safranin O staining analysis; type: functional, organism-based; conditions: time 16.0 day; method in brief: as §9
[24] = Toxicity in DBA1 mouse semi-therapeutic collagen induced arthritis model assessed as spleen weight at 0.1 mg/kg/day, po QD dosed during day 21 to day 36 post immunization (reference value: 226.4 +/- 11.03 mg); type: organism-based; conditions: in vivo, 384 h, time 16 day
[25] = Toxicity in DBA1 mouse semi-therapeutic collagen induced arthritis model assessed as thymus weight at 0.1 mg/kg/day, po QD dosed during day 21 to day 36 post immunization (reference value: 12.20 +/- 1.5 mg); type: organism-based; conditions: in vivo, 384 h, time 16 day
[26] = Toxicity in DBA1 mouse semi-therapeutic collagen induced arthritis model assessed as change in body weight at 0.1 mg/kg/day, po QD dosed during day 21 to day 36 post immunization (reference value: -25.03 +/- 5.22%); type: organism-based; conditions: in vivo, 384 h, time 16 day

Q: What does the source list for `CN1CCc2c(c3ccccc3n2Cc2ccc(C(=O)NO)cc2)C1` [TUBASTATIN A]?
A: inhibition (THP-1 [1]): Dose-Dependent Effect; inhibition (THP-1 [2]): Dose-Dependent Effect; Activity (THP-1 [3]): Non-Toxic; Activity (RAW264.7 [4]): Non-Toxic; inhibition (RAW264.7 [5]): Dose-Dependent Effect; inhibition at 10 µM (RAW264.7 [6]): 66%; inhibition in vivo at 30 mg/kg/day (Rattus norvegicus [7]): 71.9%; inhibition in vivo at 30 mg/kg/day (Rattus norvegicus [8]): 40.3%; inhibition in vivo at 30 mg/kg/day (Rattus norvegicus [9]): 38.6%; inhibition in vivo at 30 mg/kg/day (Mus musculus [10]): 73%; inhibition in vivo at 30 mg/kg/day (Mus musculus [11]): 59%; inhibition in vivo at 30 mg/kg/day (Mus musculus [12]): 71%; Activity (Mus musculus [13]): Active; Activity [14]: 182 mg; Activity [15]: 17.5 mg; Activity [16]: -1.07%

Q: For `C[C@@H]1C[C@H]2[C@@H]3CCC4=CC(=O)C=C[C@]4(C)[C@@]3(F)[C@@H](O)C[C@]2(C)[C@@]1(O)C(=O)CO` [DEXAMETHASONE], which inhibition at 10 µM (RAW264.7 [6]) is on record?
A: 36%

Q: And the inhibition in vivo at 1 mg/kg/day (Rattus norvegicus [17])?
A: 65.4%

Q: What about the inhibition in vivo at 1 mg/kg/day (Rattus norvegicus [18]) of the same compound?
A: 90.5%

Q: And the inhibition in vivo at 1 mg/kg/day (Rattus norvegicus [19])?
A: 49.5%

Q: What about the inhibition in vivo at 0.1 mg/kg/day (Mus musculus [20]) of the same compound?
A: 92%

Q: What about the inhibition in vivo at 0.1 mg/kg/day (Mus musculus [21]) of the same compound?
A: 66%

Q: What about the inhibition in vivo at 0.1 mg/kg/day (Mus musculus [22]) of the same compound?
A: 100%

Q: What about the Activity (Mus musculus [23]) of the same compound?
A: Active

Q: What about the Activity [24] of the same compound?
A: 52.5 mg

Q: What about the Activity [25] of the same compound?
A: 6.5 mg

Q: What about the Activity [26] of the same compound?
A: -13.9%
